Assay outcomes from PubChem.
Rows were chosen to be rich in hits. Some 2.6% of all compounds tested hit in one or more screens of this group.
rCAG RNA binder – r(CAG) repeat RNA binding; AID 651821; inhibition, % at 3 µM; 1.3% of 370,000 active; TO-PRO-1 dye displacement fluorescence;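 active means inhibition above the plate cutoff, the mean of all test compounds on that plate plus 3 SD, cut at about 35% in these data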;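 further: 0% = DMSO alone and 100% = 100 µM mitoxantrone as full dye displacement; higher means more dye released from RNA so lower well fluorescence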
PG9 binder – small molecules binding HIV-1 gp120 antibody PG9 | TR-FRET gp120-PG9 antibody binding | inhibition, % at 6.7 µM | 0.43% of 360,000 active; in the data active means inhibition above about 8.5%
NR2E3 ag-1 – activates human NR2E3 receptor; Q9Y5X4; CHO-S Gal4-NCOR/VP16-NR2E3 two-hybrid, luciferase; inhibition of corepressor binding, % at 3.98 µM; 0.35% of 360,000 active;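 active means inhibition above the mean of all tested compounds plus 3 SD, cut at about 70% in these data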;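 further: 0% = DMSO with NR2E3 transfected cells and 100% = cells lacking NR2E3 construct; higher means lower luciferase signal from less NR2E3 corepressor binding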
NR2E3 ag-2 – activates human photoreceptor nuclear receptor NR2E3; Q9Y5X4; GST-NR2E3/biotin-RetCOR TR-FRET, 1536-well; 0.12% of 320,000 active; AID 2300; inhibition of corepressor binding, % at 4.78 µM;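 active means percent inhibition above the cutoff of mean plus 3 SD of all tested compounds, set per screening campaign, cut at about 20% in these data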;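 further: 0% = DMSO wells and 100% = biotin wells as full block of FRET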
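Format: 1536-well format; test system: GST-NR2E3 and biotin-RetCOR proteins; read-out basis: percent inhibition of TR-FRET ratio; timing: 5 h incubation at 4 °C; detection: time-resolved FRET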
Rev-erbA mod – Rev-erb alpha (human) modulation; activity, % at 10 µM; Rev-erbα–FITC-DNA binding, fluorescence polarization, 90 min; 0.79% of 370,000 active;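 active means activity above about 14%, limit read from the data; passing the limit was not always enough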;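 further: 0% = DMSO wells with 35 nM protein and 100% = DMSO wells with 750 nM protein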
Target sequence (P20393 whole entry, looked up): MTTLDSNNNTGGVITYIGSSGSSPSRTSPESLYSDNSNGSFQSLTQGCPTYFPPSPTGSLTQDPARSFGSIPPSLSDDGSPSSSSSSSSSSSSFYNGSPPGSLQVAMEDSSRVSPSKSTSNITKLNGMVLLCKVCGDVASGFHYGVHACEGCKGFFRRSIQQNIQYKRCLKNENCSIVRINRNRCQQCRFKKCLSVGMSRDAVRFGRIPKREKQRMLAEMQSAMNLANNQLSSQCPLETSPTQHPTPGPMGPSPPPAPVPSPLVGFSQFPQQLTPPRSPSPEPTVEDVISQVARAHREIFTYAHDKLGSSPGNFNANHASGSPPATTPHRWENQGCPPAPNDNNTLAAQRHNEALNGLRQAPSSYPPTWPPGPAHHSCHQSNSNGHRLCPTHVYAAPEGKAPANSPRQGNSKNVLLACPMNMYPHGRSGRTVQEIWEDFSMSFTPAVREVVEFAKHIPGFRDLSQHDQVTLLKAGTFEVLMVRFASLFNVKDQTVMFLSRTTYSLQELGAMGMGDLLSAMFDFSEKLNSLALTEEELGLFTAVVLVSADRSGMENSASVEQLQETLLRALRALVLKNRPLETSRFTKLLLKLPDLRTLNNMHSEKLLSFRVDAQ
NR1D1 mod conf – confirmation of modulators of human Rev-erb alpha DNA binding | shares compounds with Rev-erbA mod | Rev-erb alpha FITC-DNA binding, fluorescence polarization, 90 min | activation, % at 25 µM | 61% of 3,000 active;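 active means activation at or above a set limit, or at least 3 SD above the negative control mean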;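 further: 0% = 35 nM protein with DMSO and 100% = 750 nM protein high control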
RORg counter – affects RORgamma DNA binding in a Rev-erb alpha counter-screen. purified RORgamma protein-FITC-DNA binding, fluorescence polarization. AID 1259320. shares compounds with Rev-erbA mod. 8% of 910 active. IC50, µM;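 active means Compounds whose fitted half-maximal concentration for disrupting protein-DNA binding is below 10 micromolar; the record names Rev-erb in its text, so the target is in doubt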
* = called active by the depositor; i = inactive; . = no result given.

SMILES	rCAG RNA binder	PG9 binder	NR2E3 ag-1	NR2E3 ag-2	Rev-erbA mod	NR1D1 mod conf	others
COc1ccc(C(=O)Nc2cccc(-c3cnc4ccccc4n3)c2)cc1	2	-1	-38	1	26*	13
CCOC1=C2CN(S(=O)(=O)c3ccc(C)cc3)C(c3ccc(CC)cc3)CC2n2c(=O)n(-c3ccccc3)c(=O)n2C1 (stereo not given)	11	-1	.	.	6	.
CCN1C(=O)/C(=C/c2ccc(N3CCCC3)cc2)NC1=S	5	-9	6	-2	56*	49*	RORg counter=>40
COc1ccc(NC(=O)C2Cc3c(-c4ccc(Cl)cc4)ccnc3O2)cn1 (stereo not given)	3	-2	-45	.	1	.
Cc1nnc(SC(C)C(=O)Nc2sc3c(c2C#N)CCCC3)[nH]c1=O (stereo not given)	11	0	-3	2	-1	.
CN(Cc1ccccc1)Cc1cc(=O)oc2ccccc12	3	-2	-30	.	5	.
CC1(C)Cc2c(sc3nc(-c4cc5ccccc5o4)n(N)c(=O)c23)CO1	0	0	-36	2	48*	26*
O=C(NCc1n[nH]c(=S)n1-c1cccc(Cl)c1)c1ccc(S(=O)(=O)N2CCCC2)cc1	10	1	8	2	5	.
CCc1cc2cccc(C)c2nc1SCC(=O)NC1CCCC1	-6	3	-3	1	21*	11
CCCNC(=O)c1ccc(N2CCC3(CC2)CC(c2ccccc2)=NO3)c(NC(=O)c2ccco2)c1	11	-1	0	2	5	.
CCC(=O)Nc1nnc(SCC(=O)c2ccc3c(c2)Cc2ccccc2-3)s1	4	7	-39	-9	44*	17*
COc1ccc(-c2cc(C(=O)Nc3ccc(C(N)=O)cc3)c3ccccc3n2)cc1	4	-1	-134	0	-7	.
N#Cc1c(=O)c2nc(NCc3ccccc3)ncc2n2ccccc12	9	1	11	-5	0	.
O=C(CN1C(=O)NC2(CCCC2)C1=O)N1CCN(S(=O)(=O)c2ccc(Cl)c(C(F)(F)F)c2)CC1	-5	3	-10	-5	2	.
CC1(C)Cc2c(sc(NC(=O)COc3ccc(Cl)cc3)c2C(N)=O)C(C)(C)N1	-2	0	3	2	16*	-1
Cc1ccc2nc(SCC(=O)Nc3ccccc3N3CCOCC3)c(C#N)cc2c1	-2	1	0	-1	28*	18*
COc1nc2ccc(C)cc2cc1-c1noc(-c2cccnc2)n1	0	-2	-24	0	35*	7
CCCCCCCC(=O)CC[C@@H]1[C@@H](C/C=C\CCCC(=O)O)[C@@H](O)C[C@H]1O	.	.	.	.	2	.
CC1(C(=O)NS(=O)(=O)c2ccccc2Cl)CCN1C(=O)CCc1ccccc1 (stereo not given)	7	-3	-3	.	-5	.
Clc1ccccc1NN(Cc1ccncc1)c1ccccc1Cl	-1	0	-6	.	18*	10
CCCc1nc2sc3c(=O)n(N)cnc3c2c2c1CCCC2	1	-3	2	4	37*	15
O=C(O)c1ccc(NS(=O)(=O)c2cccc(C(=O)Nc3ccc(Br)cc3)c2)cc1	13	0	-18	0	-6	.
C=CCn1c(SCc2nc3ccccc3c(=O)[nH]2)nnc1-c1cc2cc(Cl)ccc2o1	1	-1	-7	1	26*	30*
O=C(N/N=C/c1ccc([N+](=O)[O-])s1)c1ccncc1	.	.	7	1	.	.
COc1ccc(-c2nn(CC(=O)Nc3ccc(Cl)c(Cl)c3)c(=O)c3ccccc23)cc1	19	2	-3	0	22*	14
SMILES	rCAG RNA binder	PG9 binder	NR2E3 ag-1	NR2E3 ag-2	Rev-erbA mod	NR1D1 mod conf	others
COc1ccc(C(=O)Nc2ccccc2-c2nnn(CC(N)=O)n2)cc1	2	-1	-15	.	96*	81*	RORg counter=>40
O=C(Nc1ccc(Oc2ncnc3cc(Cl)ccc23)nc1)c1cccs1	-1	0	-8	1	55*	27*
O=C(N[C@H](Cc1ccccc1)C(=O)N1CCN(Cc2ccccn2)CC1)[C@H]1O[C@@H](n2ccc(=O)[nH]c2=O)[C@H](O)[C@@H]1O	3	0	.	.	-4	.
OC1(C#Cc2c(-c3ccsc3)sc3ccccc23)CCCCC1	6	0	.	.	5	.
O=C(O)C(c1ccccc1)N1C(=O)/C(=C/c2cccs2)SC1=S (stereo not given)	7	-1	-15	1	2	.
Cc1cc(OC(C)C(=O)NCc2ccccn2)c2c(C)c(Cc3ccccc3)c(=O)oc2c1 (stereo not given)	-2	0	11	-4	86*	142*	RORg counter=>40
Cc1cc(N2CCN(c3ncccn3)CC2)nc2c(C)cccc12	3	-2	-9	0	35*	6
O=C(OCCN1CCOCC1)c1ccc(O)cc1	-1	-3	-5	2	14*	2
O=C(C(=O)N1CCC(CNS(=O)(=O)c2cccc3ccccc23)CC1)c1cccs1	6	0	.	.	3	.
CCOC(=O)c1sc(=NC(=O)CCSc2ccccc2)n(C)c1C	-3	-1	-34	4	27*	13
CCc1cc2cc3c(cc2nc1SCC(=O)Nc1nnc(C)s1)OCCO3	1	2	-8	2	60*	41*	RORg counter=>40
CC1CCCCN1CCCOC(=O)c1ccccc1 (stereo not given)	.	.	.	.	-9	.
C[C@@H](NS(=O)(=O)c1c(F)cccc1F)c1ccccc1	0	-1	.	.	-5	.
NS(=O)(=O)c1ccc(CNC(=O)c2cc(-c3ccccn3)nc3ccc(Cl)cc23)cc1	4	7	-7	-172	23*	19*
CCc1ccc(C2CC3C(CN2S(=O)(=O)c2ccc(C)cc2)[C@@H](O)C[C@@H](c2ccc(CC)cc2)N3S(=O)(=O)c2ccc(C)cc2)cc1 (stereo not given in full)	16	-3	.	.	-2	.
O=C(NCc1cccc(F)c1)c1cccc2c1C(=O)c1ccc(N3CCOCC3)cc1S2(=O)=O	1	-3	-27	.	118*	87*	RORg counter=>40
COc1cc2c(cc1OC)-c1cc3ccc4c(c3c[n+]1CC2)OCO4	-67	-11	-47	-4	27*	45*	RORg counter=>40
Cc1cc(Cn2nc(-c3ccccc3)cc2C(=O)NCc2cccc(Br)c2)on1	1	-3	-27	4	-1	.
Cc1ccccc1C(=O)N1CCC[C@H]1C(=O)N1CCC[C@H]1C(=O)NCc1ccccn1	0	2	1	.	6	.
COc1ccc(C(=O)Nc2ccc(-c3ccc(NC(=O)c4ccc(OC)cc4)c(OC)c3)cc2OC)cc1	4	0	0	0	29*	5
Cc1oc2c(c(C)nn2-c2ccccc2)c(=O)c1Cl	3	0	.	.	-5	.
